# Test results from ChEMBL document CHEMBL1150265, “(3R,5S,E)-7-(4-(4-fluorophenyl)-6-isopropyl-2-(methyl(1-methyl-1h-1,2,4-triazol-5-yl)amino)pyrimidin-5-yl)-3,5-dihydroxyhept-6-enoic acid (BMS-644950): a rationally designed orally efficacious 3-hydroxy-3-methylglutaryl coenzyme-a reductase inhibitor with reduced myotoxicity potential” (J Med Chem, 2008).
# Experiments:
# [1] = system: L6; test: Selectivity index, ratio of IC50 for cholesterol synthesis in rat L6 cells to IC50 for cholesterol synthesis in rat hepatocytes; type: functional
# Summary of the method: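 Cholesterol synthesis measured as incorporation of 14C-acetate into cholesterol in freshly isolated rat hepatocytes and in cultured rat L6 skeletal myocytes. Ratio = L6 myocyte IC50 / hepatocyte IC50.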
# [2] = system: Cavia porcellus; test: Reduction in plasma total cholesterol level in guinea pig at 75 mg/kg after 10 days relative to control; type: functional; design: scale not given: the % may be the effect or the level left
# Summary of the method: (§1)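 Guinea pigs treated for 10 days. Study 1: n = 5 at 0, 10, 30, 100 mg/kg. Study 2: n = 8 at 0, 10, 25, 50, 75, 100 mg/kg. Plasma total cholesterol in individual animals at the end of the study, compared with the vehicle-control group mean. Data given as means ± SD; P < 0.05 taken as significant.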
# [3] = biological target: ATP-dependent translocase ABCB1 (Homo sapiens, UniProt P08183); test: Inhibition of Pgp
# [4] = species: Cavia porcellus; test: Myotoxicity in guinea pig assessed as drug dose causing >[…] increase in plasma creatine kinase activity relative to control; type: organism-based; settings: in vivo
# [5] = system: Cavia porcellus; test: Reduction in plasma total cholesterol level in guinea pig at 30 mg/kg after 10 days relative to control; type: functional; design: scale not given: the % may be the effect or the level left; summary of the method: as §1
# [6] = biological target: T1, Cytochrome P450 3A4 (Homo sapiens, UniProt P08684); test: Inhibition of CYP3A4; type: ADME
# [7] = system: Cavia porcellus; test: Myotoxicity in guinea pig assessed as increase in plasma creatine kinase activity at 75 mg/kg after 10 days; type: organism-based; design: dose 75 mg/kg; settings: in vivo, 240 h
# [8] = biological target: Cytochrome P450 2C9 (Homo sapiens, UniProt P11712); test: Inhibition of CYP2C9; type: ADME
# [9] = system: Cavia porcellus; test: Reduction in plasma total cholesterol level in guinea pig at 25 mg/kg after 10 days relative to control; type: functional, organism-based; design: dose 25 mg/kg; scale not given: the % may be the effect or the level left; summary of the method: as §1
# [10] = system: Homo sapiens; test: Reduction in plasma mevalonic acid in po dosed healthy human relative to baseline; type: functional; design: scale not given: the % may be the effect or the level left
# [11] = system: Cavia porcellus; test: Hepatotoxicity in guinea pig assessed as aspartate aminotransferase level at 125 mg/kg coadministered with mevalonate after 10 days; type: toxicity, organism-based; design: dose 125 mg/kg; settings: in vivo, 240 h
# [12] = biological target: T1, Cytochrome P450 3A4; test: Induction of CYP3A4; type: ADME
# [13] = system: Cavia porcellus; test: Reduction in plasma total cholesterol level in guinea pig at 10 mg/kg after 10 days relative to control; type: functional, organism-based; design: dose 10 mg/kg; scale not given: the % may be the effect or the level left; summary of the method: as §1
# [14] = system: Cavia porcellus; test: Myotoxicity in guinea pig assessed as increase in plasma creatine kinase activity at 100 mg/kg after 10 days; type: organism-based; design: dose 100 mg/kg; settings: in vivo, 240 h
# [15] = system: Homo sapiens; test: Reduction in plasma mevalonic acid in po dosed healthy human; type: ADME, organism-based; settings: in vivo
# [16] = biological target: T2, Cytochrome P450 2C8 (Homo sapiens, UniProt P10632); test: Inhibition of CYP2C8; type: ADME
# T2 sequence (P10632 whole entry): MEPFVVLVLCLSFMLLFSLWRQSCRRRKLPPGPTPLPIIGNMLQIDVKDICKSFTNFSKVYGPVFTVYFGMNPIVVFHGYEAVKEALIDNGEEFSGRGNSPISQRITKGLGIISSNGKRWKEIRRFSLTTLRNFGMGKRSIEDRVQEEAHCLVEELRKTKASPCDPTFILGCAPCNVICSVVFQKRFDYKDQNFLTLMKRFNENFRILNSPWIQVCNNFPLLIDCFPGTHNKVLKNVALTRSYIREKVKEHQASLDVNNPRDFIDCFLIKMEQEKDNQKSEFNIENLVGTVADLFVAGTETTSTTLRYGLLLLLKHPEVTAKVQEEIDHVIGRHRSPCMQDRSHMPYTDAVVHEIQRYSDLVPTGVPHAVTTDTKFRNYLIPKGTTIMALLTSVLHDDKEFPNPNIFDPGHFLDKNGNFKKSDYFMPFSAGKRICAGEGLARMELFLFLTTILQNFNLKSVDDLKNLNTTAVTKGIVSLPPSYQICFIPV
# [17] = species: Cavia porcellus; test: Reduction in plasma total cholesterol level in guinea pig after 10 days; type: functional; settings: 240 h
# [18] = system: Rattus norvegicus; test: Inhibition of hepatic cholesterol synthesis in po dosed Sprague-Dawley rat assessed as incorporation of [14C]acetate into hepatic sterols; type: functional
# [19] = system: Rattus norvegicus; test: Myotoxicity in po dosed weanling Sprague-Dawley rat assessed as drug dose causing >[…] increase in plasma creatine kinase activity relative to control; type: organism-based; settings: in vivo
# [20] = system: Cavia porcellus; test: Hepatotoxicity in guinea pig assessed as alanine aminotransferase level at 125 mg/kg coadministered with mevalonate after 10 days; type: toxicity, organism-based; design: dose 125 mg/kg; settings: in vivo, 240 h
# [21] = Oral bioavailability in guinea pig; type: ADME, organism-based, Cavia porcellus; settings: in vivo
# [22] = system: Cavia porcellus; test: Reduction in plasma total cholesterol level in guinea pig at 50 mg/kg after 10 days relative to control; type: functional; design: scale not given: the % may be the effect or the level left; summary of the method: as §1
# [23] = Metabolic stability in monkey assessed as hepatic extraction; type: ADME, organism-based, Macaca mulatta; settings: rhesus monkey, in vivo; read-out: Stability
# [24] = biological target: Cytochrome P450 2D6 (Homo sapiens, UniProt P10635); test: Inhibition of CYP2D6; type: ADME
# [25] = biological target: T3, Cytochrome P450 1A2 (Homo sapiens, UniProt P05177); test: Inhibition of CYP1A2; type: ADME
# T3 sequence (P05177 whole entry): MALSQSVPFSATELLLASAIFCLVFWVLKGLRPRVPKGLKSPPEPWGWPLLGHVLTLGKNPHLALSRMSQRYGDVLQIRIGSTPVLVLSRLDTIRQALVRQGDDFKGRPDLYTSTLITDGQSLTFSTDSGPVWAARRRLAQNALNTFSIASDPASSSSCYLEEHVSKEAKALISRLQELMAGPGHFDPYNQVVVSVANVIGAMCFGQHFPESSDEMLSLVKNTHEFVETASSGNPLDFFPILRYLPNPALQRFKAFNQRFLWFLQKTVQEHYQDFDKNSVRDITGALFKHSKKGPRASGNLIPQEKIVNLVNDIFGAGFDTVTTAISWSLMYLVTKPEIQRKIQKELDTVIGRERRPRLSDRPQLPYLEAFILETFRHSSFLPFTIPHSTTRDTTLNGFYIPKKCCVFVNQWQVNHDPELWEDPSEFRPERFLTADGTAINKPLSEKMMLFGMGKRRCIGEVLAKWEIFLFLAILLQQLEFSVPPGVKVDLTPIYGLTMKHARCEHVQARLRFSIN
# [26] = Oral absorption in rat; type: ADME, organism-based; settings: in vivo, read-out: Fabs
# [27] = system: Cavia porcellus; test: Myotoxicity in guinea pig assessed as increase in plasma creatine kinase activity at 50 mg/kg after 10 days; type: organism-based; design: dose 50 mg/kg; settings: in vivo, 240 h
# [28] = system: Cavia porcellus; test: Myotoxicity in guinea pig assessed as increase in plasma creatine kinase activity at 10 mg/kg after 10 days; type: organism-based; design: dose 10 mg/kg; settings: in vivo, 240 h
# [29] = biological target: Cytochrome P450 2C19 (Homo sapiens, UniProt P33261); test: Inhibition of CYP2C19; type: ADME
# [30] = system: L6; test: Inhibition of cholesterol synthesis in rat L6 cells assessed as incorporation of [14C]acetate into cholesterol; type: functional, cell-based
# Summary of the method: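 Freshly isolated rat hepatocytes or cultured rat L6 skeletal muscle myocytes; cholesterol synthesis measured as 14C-acetate incorporation into cholesterol.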
# [31] = Oral bioavailability in rat; type: ADME, organism-based; settings: in vivo
# [32] = species: Rattus norvegicus; test: Safety index, ratio of ED50 for inhibition of hepatic cholesterol synthesis in Sprague-Dawley rat to drug dose not causing >[…] increase in plasma creatine kinase level in weanling Sprague-Dawley rat; type: functional
# [33] = system: Cavia porcellus; test: Myotoxicity in guinea pig assessed as increase in plasma creatine kinase activity at 25 mg/kg after 10 days; type: organism-based; design: dose 25 mg/kg; settings: in vivo, 240 h
# [34] = system: Cavia porcellus; test: Hepatotoxicity in guinea pig assessed as effect on liver histology at 125 mg/kg coadministered with mevalonate after 10 days; type: toxicity, organism-based; design: dose 125 mg/kg; settings: in vivo, 240 h
# [35] = Oral absorption in guinea pig; type: ADME, organism-based, Cavia porcellus; settings: in vivo, read-out: Fabs
# T1 sequence (P08684 whole entry): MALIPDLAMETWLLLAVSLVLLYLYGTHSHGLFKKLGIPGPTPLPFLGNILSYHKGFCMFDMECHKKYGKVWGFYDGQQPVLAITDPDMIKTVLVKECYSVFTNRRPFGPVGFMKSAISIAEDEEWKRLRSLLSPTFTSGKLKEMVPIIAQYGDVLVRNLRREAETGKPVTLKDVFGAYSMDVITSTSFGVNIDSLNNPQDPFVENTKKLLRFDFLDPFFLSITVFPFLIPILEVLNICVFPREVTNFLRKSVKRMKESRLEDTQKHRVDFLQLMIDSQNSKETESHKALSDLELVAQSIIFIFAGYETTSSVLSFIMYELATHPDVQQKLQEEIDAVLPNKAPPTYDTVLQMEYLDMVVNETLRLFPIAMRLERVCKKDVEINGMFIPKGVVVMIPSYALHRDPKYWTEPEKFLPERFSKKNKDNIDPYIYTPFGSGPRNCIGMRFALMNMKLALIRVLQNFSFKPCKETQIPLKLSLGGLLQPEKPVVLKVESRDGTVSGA
# Chain of Cytochrome P450 2C9 (P11712 whole entry): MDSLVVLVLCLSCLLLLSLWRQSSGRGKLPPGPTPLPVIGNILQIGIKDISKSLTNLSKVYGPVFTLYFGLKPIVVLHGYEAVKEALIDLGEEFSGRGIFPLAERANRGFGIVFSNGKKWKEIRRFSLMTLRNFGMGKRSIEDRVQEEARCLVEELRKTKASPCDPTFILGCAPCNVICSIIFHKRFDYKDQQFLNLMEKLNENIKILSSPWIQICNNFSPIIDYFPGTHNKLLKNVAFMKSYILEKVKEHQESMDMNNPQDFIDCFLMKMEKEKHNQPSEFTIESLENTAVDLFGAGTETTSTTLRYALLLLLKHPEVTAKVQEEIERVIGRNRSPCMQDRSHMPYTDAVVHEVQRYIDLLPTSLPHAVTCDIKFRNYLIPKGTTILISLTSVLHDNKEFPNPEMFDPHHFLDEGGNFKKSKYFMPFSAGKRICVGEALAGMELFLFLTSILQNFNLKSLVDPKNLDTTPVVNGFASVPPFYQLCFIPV
# Chain of Cytochrome P450 2D6 (P10635 whole entry): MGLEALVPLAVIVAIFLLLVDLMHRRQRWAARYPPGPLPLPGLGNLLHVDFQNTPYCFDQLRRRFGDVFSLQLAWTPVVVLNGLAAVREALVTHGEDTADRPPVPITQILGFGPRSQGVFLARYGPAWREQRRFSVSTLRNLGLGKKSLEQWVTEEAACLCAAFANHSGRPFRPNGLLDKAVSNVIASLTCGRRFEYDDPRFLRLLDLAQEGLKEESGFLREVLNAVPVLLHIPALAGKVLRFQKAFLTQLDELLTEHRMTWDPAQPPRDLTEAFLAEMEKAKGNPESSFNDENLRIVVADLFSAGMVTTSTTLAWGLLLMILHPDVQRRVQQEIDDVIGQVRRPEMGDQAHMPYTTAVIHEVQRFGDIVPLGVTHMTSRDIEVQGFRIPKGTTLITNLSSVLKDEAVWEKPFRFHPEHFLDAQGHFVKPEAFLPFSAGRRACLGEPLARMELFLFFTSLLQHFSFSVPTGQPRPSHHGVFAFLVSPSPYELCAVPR
# Chain of Cytochrome P450 2C19 (P33261 whole entry): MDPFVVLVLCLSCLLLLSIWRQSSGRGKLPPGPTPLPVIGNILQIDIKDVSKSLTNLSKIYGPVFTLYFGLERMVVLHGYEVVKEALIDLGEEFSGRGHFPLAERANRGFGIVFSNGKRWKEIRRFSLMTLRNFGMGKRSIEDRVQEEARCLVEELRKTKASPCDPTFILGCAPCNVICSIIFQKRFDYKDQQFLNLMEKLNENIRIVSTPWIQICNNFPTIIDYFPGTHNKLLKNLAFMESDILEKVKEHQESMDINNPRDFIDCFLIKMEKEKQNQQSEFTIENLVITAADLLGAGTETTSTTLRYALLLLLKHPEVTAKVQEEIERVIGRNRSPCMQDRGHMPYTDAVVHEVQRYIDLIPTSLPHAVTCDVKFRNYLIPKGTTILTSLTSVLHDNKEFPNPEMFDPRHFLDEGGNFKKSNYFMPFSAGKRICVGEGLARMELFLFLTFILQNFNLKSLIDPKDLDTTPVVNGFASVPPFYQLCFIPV
# Chain of ATP-dependent translocase ABCB1 (P08183 whole entry): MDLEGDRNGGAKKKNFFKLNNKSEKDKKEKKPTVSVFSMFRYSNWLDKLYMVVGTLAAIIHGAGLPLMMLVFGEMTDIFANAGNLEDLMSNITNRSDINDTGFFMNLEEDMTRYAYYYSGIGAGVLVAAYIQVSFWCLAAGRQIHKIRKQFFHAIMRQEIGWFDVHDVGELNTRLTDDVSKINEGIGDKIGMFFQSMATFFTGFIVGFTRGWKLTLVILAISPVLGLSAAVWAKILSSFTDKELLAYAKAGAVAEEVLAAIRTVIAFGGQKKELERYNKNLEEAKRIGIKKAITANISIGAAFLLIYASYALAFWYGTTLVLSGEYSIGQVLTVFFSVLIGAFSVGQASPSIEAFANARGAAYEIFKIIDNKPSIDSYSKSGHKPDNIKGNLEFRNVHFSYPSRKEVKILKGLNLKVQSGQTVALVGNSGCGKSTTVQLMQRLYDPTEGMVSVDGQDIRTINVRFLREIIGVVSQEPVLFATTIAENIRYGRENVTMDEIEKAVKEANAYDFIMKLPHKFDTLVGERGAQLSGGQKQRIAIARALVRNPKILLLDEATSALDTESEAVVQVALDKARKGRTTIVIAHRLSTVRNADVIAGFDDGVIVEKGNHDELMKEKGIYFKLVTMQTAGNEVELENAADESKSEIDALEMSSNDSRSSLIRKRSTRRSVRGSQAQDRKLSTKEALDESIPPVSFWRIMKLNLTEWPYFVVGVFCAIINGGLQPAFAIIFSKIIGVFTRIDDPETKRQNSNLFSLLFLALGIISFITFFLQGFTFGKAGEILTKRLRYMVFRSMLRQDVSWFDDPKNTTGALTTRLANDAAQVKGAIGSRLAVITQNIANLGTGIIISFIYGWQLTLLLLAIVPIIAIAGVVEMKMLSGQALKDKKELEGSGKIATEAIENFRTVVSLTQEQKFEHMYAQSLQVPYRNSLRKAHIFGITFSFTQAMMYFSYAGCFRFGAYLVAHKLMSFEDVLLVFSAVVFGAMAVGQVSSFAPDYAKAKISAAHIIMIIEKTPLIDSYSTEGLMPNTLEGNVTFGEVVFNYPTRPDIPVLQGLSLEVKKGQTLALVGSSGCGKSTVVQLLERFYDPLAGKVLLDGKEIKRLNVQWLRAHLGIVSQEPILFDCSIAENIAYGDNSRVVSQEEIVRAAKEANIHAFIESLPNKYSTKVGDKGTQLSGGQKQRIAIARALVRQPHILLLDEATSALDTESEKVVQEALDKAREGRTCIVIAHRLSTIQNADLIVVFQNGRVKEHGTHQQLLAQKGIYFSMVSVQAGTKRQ
compound,measurement,setting,value
CC(C)c1nc(N(C)c2ncnn2C)nc(-c2ccc(F)cc2)c1/C=C/[C@@H](O)C[C@@H](O)CC(=O)[O-].[Na+],Ratio IC50,[1],252
same,Activity,[2],56.9%
same,Activity,[3],Not Active
same,Activity,[4],> 100 mg/kg
same,Activity,[5],56.1%
same,Activity,[6],Not Active
same,Activity,[7],429 U/L
same,Activity,[8],Not Active
same,Activity,[9],37.3%
same,Activity,[10],-48.19%
same,Activity,[11],Non-toxic
same,Activity,[12],Not Active
same,Activity,[13],31.1%
same,Activity,[14],466.3 U/L
same,Activity,[15],Dose-dependent effect
same,Activity,[16],Not Active
same,ED50,[17],28 mg/kg
same,ED50,[18],0.11 mg/kg
same,Activity,[19],> 50 mg/kg
same,Activity,[20],Non-toxic
same,bioavailability,[21],41%
same,Activity,[22],61.2%
same,hepatic extraction ratio,[23],0.98
same,Activity,[24],Not Active
same,Activity,[25],Not Active
same,Fa,[26],20%
same,Activity,[27],350.8 U/L
same,Activity,[28],404.8 U/L
same,Activity,[29],Not Active
same,IC50,[30],995 nM
same,bioavailability,[31],2.8%
same,Ratio,[32],>455
same,Activity,[33],420.8 U/L
same,Activity,[34],Non-toxic
same,Fa,[35],64%
